Laboratory results: ChEMBL document CHEMBL1629713, “Discovery of benzoylisoindolines as a novel class of potent, selective and orally active GlyT1 inhibitors” (Bioorg Med Chem Lett, 2010)
In brackets after ≈: the same amount, converted by molar mass.

Target: T1, Sodium- and chloride-dependent glycine transporter 2 (Homo sapiens, UniProt Q9Y345)
T1 sequence (Q9Y345 whole entry): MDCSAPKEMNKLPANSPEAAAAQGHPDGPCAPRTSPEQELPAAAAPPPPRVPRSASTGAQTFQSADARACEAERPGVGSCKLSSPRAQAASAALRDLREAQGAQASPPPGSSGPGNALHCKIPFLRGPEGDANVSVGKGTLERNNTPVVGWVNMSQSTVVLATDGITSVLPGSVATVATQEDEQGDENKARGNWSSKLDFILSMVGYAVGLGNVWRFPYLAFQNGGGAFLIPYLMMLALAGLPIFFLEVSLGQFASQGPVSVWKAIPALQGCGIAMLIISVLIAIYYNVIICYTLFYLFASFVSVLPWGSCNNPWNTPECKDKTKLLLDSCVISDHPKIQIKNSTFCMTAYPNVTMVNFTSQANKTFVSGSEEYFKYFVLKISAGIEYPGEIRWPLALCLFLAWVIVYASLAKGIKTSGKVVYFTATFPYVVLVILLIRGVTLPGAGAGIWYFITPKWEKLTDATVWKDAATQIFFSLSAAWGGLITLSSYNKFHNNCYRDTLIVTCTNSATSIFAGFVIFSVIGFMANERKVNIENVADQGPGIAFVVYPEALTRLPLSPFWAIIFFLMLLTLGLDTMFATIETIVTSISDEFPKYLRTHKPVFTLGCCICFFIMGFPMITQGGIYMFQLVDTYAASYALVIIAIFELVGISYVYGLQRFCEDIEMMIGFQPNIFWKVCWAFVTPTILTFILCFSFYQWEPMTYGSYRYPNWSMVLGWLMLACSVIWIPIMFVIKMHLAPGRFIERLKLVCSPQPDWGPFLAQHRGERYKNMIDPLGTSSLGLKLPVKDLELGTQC
Test: Inhibition of human GlyT2 expressed in CHO cells assessed as inhibition of [3H]glycine uptake by liquid scintillation counting
Format: cell-based
Conditions: not given
In short: (§1)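 [3H]-glycine uptake inhibition in cells transfected with human GlyT1 or human GlyT2 cDNA. EC50 values averaged from at least two independent experiments.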

EC50 [nM]	Structure (SMILES)
> 30000	CS(=O)(=O)c1ccc(OCc2ccccc2)c(C(=O)N2Cc3cc(C(F)(F)F)cnc3C2)c1
> 30000	C[C@H](Oc1ccc(S(C)(=O)=O)cc1C(=O)N1Cc2ccc(-c3ccccn3)cc2C1)C(F)(F)F
> 30000	CS(=O)(=O)c1ccc(-c2ccc(F)cc2)c(C(=O)N2Cc3ccc(C4CCOCC4)cc3C2)c1
> 30000	CS(=O)(=O)c1ccc(OCCC(F)(F)F)c(C(=O)N2Cc3ccc(C4CCOCC4)cc3C2)c1
14300	C[C@H](Oc1ccc(S(C)(=O)=O)cc1C(=O)N1Cc2ccc(N3CCCC3)cc2C1)C(F)(F)F
> 30000	C[C@H](Oc1ccc(S(C)(=O)=O)cc1C(=O)N1Cc2ccc(C(F)(F)F)nc2C1)C(F)(F)F
> 30000	COc1cccc2c1CN(C(=O)c1cc(S(C)(=O)=O)ccc1O[C@@H](C)C(F)(F)F)C2
> 30000	C[C@H](Oc1ccc(S(C)(=O)=O)cc1C(=O)N1Cc2ccc(C3CCCCO3)cc2C1)C(F)(F)F (some centres undefined)
> 30000	C[C@H](Oc1ccc(S(C)(=O)=O)cc1C(=O)N1Cc2ccc(N3CCOCC3)cc2C1)C(F)(F)F
> 30000	CC(C)Oc1ccc(S(C)(=O)=O)cc1C(=O)N1Cc2cc(C(F)(F)F)cnc2C1

System: Mus musculus
Test: Antipsychotic activity in po dosed mouse assessed as inhibition of L-687414-induced hyperlocomotion after 60 mins
Format: functional
Conditions: 1 h, read-out: ID50 (the source's name)
In short: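 Mice given compound orally, n = 8 per group; hyperlocomotion induced by L-687,414. Horizontal activity counts recorded over a 60-min period and reported as group means. ID50 (mg/kg) derived from dose-dependent inhibition of the L-687,414-induced response.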

Structure (SMILES)	ED50 [mg/kg]
CS(=O)(=O)c1ccc(-c2ccc(F)cc2)c(C(=O)N2Cc3ccc(C4CCOCC4)cc3C2)c1	0.3
CC(C)Oc1ccc(S(C)(=O)=O)cc1C(=O)N1Cc2cc(C(F)(F)F)cnc2C1	1

Target: T2, Sodium- and chloride-dependent glycine transporter 1 (Homo sapiens, UniProt P48067)
T2 sequence (P48067 whole entry): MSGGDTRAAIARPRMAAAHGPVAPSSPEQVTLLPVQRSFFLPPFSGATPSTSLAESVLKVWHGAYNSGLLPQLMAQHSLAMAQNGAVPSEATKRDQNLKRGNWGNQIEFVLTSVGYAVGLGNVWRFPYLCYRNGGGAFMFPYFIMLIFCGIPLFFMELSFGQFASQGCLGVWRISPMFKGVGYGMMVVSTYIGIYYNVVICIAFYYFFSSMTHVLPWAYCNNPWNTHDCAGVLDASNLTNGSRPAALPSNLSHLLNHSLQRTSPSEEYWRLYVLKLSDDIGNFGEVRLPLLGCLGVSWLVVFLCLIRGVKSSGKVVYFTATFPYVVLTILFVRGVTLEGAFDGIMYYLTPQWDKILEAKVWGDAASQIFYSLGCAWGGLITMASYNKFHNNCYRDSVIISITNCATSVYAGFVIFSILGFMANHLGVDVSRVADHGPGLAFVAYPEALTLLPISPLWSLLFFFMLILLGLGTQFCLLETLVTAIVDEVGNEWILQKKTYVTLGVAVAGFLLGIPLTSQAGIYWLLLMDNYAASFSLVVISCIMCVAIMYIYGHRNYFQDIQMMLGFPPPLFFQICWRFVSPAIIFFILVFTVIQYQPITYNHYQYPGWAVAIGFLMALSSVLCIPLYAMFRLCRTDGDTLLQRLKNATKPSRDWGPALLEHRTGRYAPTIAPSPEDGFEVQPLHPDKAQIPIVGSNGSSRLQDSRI
Test: Inhibition of human GlyT1 expressed in CHO cells assessed as inhibition of [3H]glycine uptake by liquid scintillation counting
Format: cell-based
Conditions: not given
In short: as §1

EC50 [nM]	Structure (SMILES)
805	CS(=O)(=O)c1ccc(OCc2ccccc2)c(C(=O)N2Cc3cc(C(F)(F)F)cnc3C2)c1
84	C[C@H](Oc1ccc(S(C)(=O)=O)cc1C(=O)N1Cc2ccc(-c3ccccn3)cc2C1)C(F)(F)F
16	CS(=O)(=O)c1ccc(-c2ccc(F)cc2)c(C(=O)N2Cc3ccc(C4CCOCC4)cc3C2)c1
137	CS(=O)(=O)c1ccc(OCCC(F)(F)F)c(C(=O)N2Cc3ccc(C4CCOCC4)cc3C2)c1
180	C[C@H](Oc1ccc(S(C)(=O)=O)cc1C(=O)N1Cc2ccc(N3CCCC3)cc2C1)C(F)(F)F
250	C[C@H](Oc1ccc(S(C)(=O)=O)cc1C(=O)N1Cc2ccc(C(F)(F)F)nc2C1)C(F)(F)F
1940	COc1cccc2c1CN(C(=O)c1cc(S(C)(=O)=O)ccc1O[C@@H](C)C(F)(F)F)C2
205	C[C@H](Oc1ccc(S(C)(=O)=O)cc1C(=O)N1Cc2ccc(C3CCCCO3)cc2C1)C(F)(F)F (some centres undefined)
275	C[C@H](Oc1ccc(S(C)(=O)=O)cc1C(=O)N1Cc2ccc(N3CCOCC3)cc2C1)C(F)(F)F
70	CC(C)Oc1ccc(S(C)(=O)=O)cc1C(=O)N1Cc2cc(C(F)(F)F)cnc2C1

System: not listed separately
Test: Aqueous solubility of the compound by lyophilisate solubility assay
Format: physicochemical
Conditions: buffer
In short: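 LYSA: compound in DMSO solution lyophilized, then dissolved in 0.05 M phosphate buffer pH 6.5, stirred 1 h and shaken 2 h; solubility in µg/ml.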

solubility [µg/mL]	Structure (SMILES)
72 (≈ 151 µM)	CS(=O)(=O)c1ccc(OCc2ccccc2)c(C(=O)N2Cc3cc(C(F)(F)F)cnc3C2)c1
30 (≈ 61.2 µM)	C[C@H](Oc1ccc(S(C)(=O)=O)cc1C(=O)N1Cc2ccc(-c3ccccn3)cc2C1)C(F)(F)F
15 (≈ 31.3 µM)	CS(=O)(=O)c1ccc(-c2ccc(F)cc2)c(C(=O)N2Cc3ccc(C4CCOCC4)cc3C2)c1
334 (≈ 671 µM)	CS(=O)(=O)c1ccc(OCCC(F)(F)F)c(C(=O)N2Cc3ccc(C4CCOCC4)cc3C2)c1
< 1	C[C@H](Oc1ccc(S(C)(=O)=O)cc1C(=O)N1Cc2ccc(N3CCCC3)cc2C1)C(F)(F)F
429 (≈ 889 µM)	C[C@H](Oc1ccc(S(C)(=O)=O)cc1C(=O)N1Cc2ccc(C(F)(F)F)nc2C1)C(F)(F)F
85 (≈ 192 µM)	COc1cccc2c1CN(C(=O)c1cc(S(C)(=O)=O)ccc1O[C@@H](C)C(F)(F)F)C2
< 1	C[C@H](Oc1ccc(S(C)(=O)=O)cc1C(=O)N1Cc2ccc(C3CCCCO3)cc2C1)C(F)(F)F (some centres undefined)
355 (≈ 712 µM)	C[C@H](Oc1ccc(S(C)(=O)=O)cc1C(=O)N1Cc2ccc(N3CCOCC3)cc2C1)C(F)(F)F
114 (≈ 266 µM)	CC(C)Oc1ccc(S(C)(=O)=O)cc1C(=O)N1Cc2cc(C(F)(F)F)cnc2C1

Target: hERG (KCNH2) (Homo sapiens, UniProt Q12809)
Sequence (Q12809 whole entry): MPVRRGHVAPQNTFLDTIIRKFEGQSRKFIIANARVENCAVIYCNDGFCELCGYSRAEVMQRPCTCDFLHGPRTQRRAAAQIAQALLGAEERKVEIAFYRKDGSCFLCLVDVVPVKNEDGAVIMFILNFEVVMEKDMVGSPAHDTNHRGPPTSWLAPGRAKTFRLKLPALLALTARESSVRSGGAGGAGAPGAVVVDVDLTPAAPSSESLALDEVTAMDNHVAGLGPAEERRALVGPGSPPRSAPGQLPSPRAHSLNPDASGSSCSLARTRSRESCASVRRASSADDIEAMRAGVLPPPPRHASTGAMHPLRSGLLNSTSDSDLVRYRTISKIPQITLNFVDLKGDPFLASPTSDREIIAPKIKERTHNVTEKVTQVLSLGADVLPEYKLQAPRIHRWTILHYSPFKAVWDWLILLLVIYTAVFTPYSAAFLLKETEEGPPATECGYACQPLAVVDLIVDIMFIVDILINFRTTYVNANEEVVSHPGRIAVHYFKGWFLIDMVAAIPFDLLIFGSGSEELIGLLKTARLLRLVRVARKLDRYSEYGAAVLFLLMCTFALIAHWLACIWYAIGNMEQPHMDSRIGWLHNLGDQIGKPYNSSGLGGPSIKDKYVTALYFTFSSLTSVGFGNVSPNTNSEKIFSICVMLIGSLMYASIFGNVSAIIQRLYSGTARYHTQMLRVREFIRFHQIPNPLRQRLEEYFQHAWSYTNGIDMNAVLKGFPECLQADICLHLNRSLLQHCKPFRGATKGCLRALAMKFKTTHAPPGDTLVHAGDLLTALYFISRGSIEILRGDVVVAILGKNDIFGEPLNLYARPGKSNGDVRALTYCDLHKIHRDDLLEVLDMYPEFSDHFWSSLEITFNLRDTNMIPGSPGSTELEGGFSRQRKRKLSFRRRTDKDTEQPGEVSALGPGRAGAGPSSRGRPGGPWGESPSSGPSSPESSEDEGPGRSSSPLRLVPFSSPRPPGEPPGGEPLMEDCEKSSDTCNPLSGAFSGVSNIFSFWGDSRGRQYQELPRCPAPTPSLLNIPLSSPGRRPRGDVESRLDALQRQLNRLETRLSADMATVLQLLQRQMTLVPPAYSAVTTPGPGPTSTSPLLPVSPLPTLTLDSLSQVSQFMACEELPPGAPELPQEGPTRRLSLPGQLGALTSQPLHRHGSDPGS
Test: Inhibition of human ERG at 10 uM by patch clamp assay
Conditions: not given
In short: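 hERG block measured by patch clamp at 10 µM; values averaged from at least two independent experiments.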

Structure (SMILES)	inhibition at 10 µM [%]
CS(=O)(=O)c1ccc(-c2ccc(F)cc2)c(C(=O)N2Cc3ccc(C4CCOCC4)cc3C2)c1	36
CC(C)Oc1ccc(S(C)(=O)=O)cc1C(=O)N1Cc2cc(C(F)(F)F)cnc2C1	10

System: not listed separately
Test: Permeability of the compound by PAMPA
Format: ADME
Conditions: read-out: permeability
In short: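 PAMPA: permeation constant Pe (10^-6 cm/s) measured through artificial membranes.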

Papp [×10⁻⁶ cm/s]	Structure (SMILES)
0.8	CS(=O)(=O)c1ccc(OCc2ccccc2)c(C(=O)N2Cc3cc(C(F)(F)F)cnc3C2)c1
0.8	C[C@H](Oc1ccc(S(C)(=O)=O)cc1C(=O)N1Cc2ccc(-c3ccccn3)cc2C1)C(F)(F)F
1.4	CS(=O)(=O)c1ccc(-c2ccc(F)cc2)c(C(=O)N2Cc3ccc(C4CCOCC4)cc3C2)c1
4.1	CS(=O)(=O)c1ccc(OCCC(F)(F)F)c(C(=O)N2Cc3ccc(C4CCOCC4)cc3C2)c1
0.8	C[C@H](Oc1ccc(S(C)(=O)=O)cc1C(=O)N1Cc2ccc(N3CCCC3)cc2C1)C(F)(F)F
5.5	C[C@H](Oc1ccc(S(C)(=O)=O)cc1C(=O)N1Cc2ccc(C(F)(F)F)nc2C1)C(F)(F)F
4.8	COc1cccc2c1CN(C(=O)c1cc(S(C)(=O)=O)ccc1O[C@@H](C)C(F)(F)F)C2
0.9	C[C@H](Oc1ccc(S(C)(=O)=O)cc1C(=O)N1Cc2ccc(C3CCCCO3)cc2C1)C(F)(F)F (some centres undefined)
4.3	C[C@H](Oc1ccc(S(C)(=O)=O)cc1C(=O)N1Cc2ccc(N3CCOCC3)cc2C1)C(F)(F)F
4.1	CC(C)Oc1ccc(S(C)(=O)=O)cc1C(=O)N1Cc2cc(C(F)(F)F)cnc2C1
